OX1R antag-1 = antagonists of human orexin 1 receptor (OX1R). 330,000 compounds, 1.8% hits. inhibition, % at 6.6 µM. O43613. OX1R-expressing cells, FRET antagonist read-out; in the data active means inhibition mostly above about 38%, no sharp cut-off; inactive means mostly below about 40%;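 further: 0% = agonist challenge alone and 100% = reference antagonist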
Target sequence (O43613 whole entry, looked up): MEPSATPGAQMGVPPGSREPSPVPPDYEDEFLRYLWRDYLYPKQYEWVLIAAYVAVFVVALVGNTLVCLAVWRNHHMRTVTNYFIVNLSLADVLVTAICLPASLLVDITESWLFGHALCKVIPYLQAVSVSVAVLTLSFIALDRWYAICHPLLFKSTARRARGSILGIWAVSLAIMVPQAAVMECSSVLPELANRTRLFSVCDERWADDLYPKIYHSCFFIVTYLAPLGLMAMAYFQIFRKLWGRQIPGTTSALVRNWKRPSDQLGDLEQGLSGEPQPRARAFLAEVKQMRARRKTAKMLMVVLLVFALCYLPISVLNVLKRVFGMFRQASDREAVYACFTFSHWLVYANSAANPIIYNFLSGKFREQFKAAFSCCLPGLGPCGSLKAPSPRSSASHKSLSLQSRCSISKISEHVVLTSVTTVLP
TAAR1 agonist = agonists of human TAAR1 | Q96RJ0 | activation, % at 3 µM | 360,000 compounds, 0.99% hits | CHO RD-HGA16 TAAR1, Fluo-8 calcium fluorescence; vehicle wells 0%, saturating PEA agonist 100%;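 active means activation above the mean activation of all test compounds in the run plus 3 SD, cut at about 38% in these data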
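Benchmarks: low control DMSO, high control PEA (EC100); System: CHO RD-HGA16 cells carrying human TAAR1 plus Gα16; Detection: Fluo-8 fluorescence, 5 s baseline then 140 s kinetic read; Schedule: 17-24 h plating, Fluo-8 75 min 37 °C, 30 min RT; Read-out basis: % activation from peak over basal fluorescence ratio, DMSO-to-PEA scaled.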
CHO parental Ca = counter-screen for OX1R antagonists: effect in parental CHO cells; parental CHO-K1, ATP-induced calcium, Fluo-8 fluorescence; inhibition, % at 5.6 µM; 330,000 compounds, 0.63% hits; AID 463079;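 active means inhibition above that plate's mean sample inhibition plus 3 SD, cut at about 26% in these data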;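 further: 0% = ATP-challenged DMSO wells and 100% = DMSO wells without ATP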
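Test system: parental CHO cells; detection: calcium-sensitive Fluo-8 fluorescence; evaluation: percent inhibition of calcium signal; also added: ATP as calcium-mobilizing challenge; repeats: one well per compound; control set: ATP-challenged DMSO wells low, unchallenged DMSO wells high; compound: single nominal dose of 5.6 µM per compound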
OX1R antag-2 = antagonists of human orexin 1 receptor | O43613 | CHO/OX1R cells, Fluo-8 calcium fluorescence, orexin A | inhibition, % at 5 µM | 330,000 compounds, 0.43% hits;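 active means inhibition above its plate's threshold, mean inhibition of all tested compounds on the plate plus 3 SD, cut at about 37% in these data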;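 further: 0% = orexin A challenge wells and 100% = SB-334867-A antagonist wells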
GPR7 antagonist = blocks human GPR7 receptor signaling | P48145 | GPR7-expressing cells, fluorescence antagonist assay | inhibition, % at 4.4 µM | 290,000 compounds, 1.1% hits | AID 1861; in the data active means inhibition above about 16%, passing the limit was not always enough;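 further: cells stimulated with the agonist NPW; 0% = agonist with vehicle and 100% = vehicle without agonist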
Target sequence (P48145 whole entry, looked up): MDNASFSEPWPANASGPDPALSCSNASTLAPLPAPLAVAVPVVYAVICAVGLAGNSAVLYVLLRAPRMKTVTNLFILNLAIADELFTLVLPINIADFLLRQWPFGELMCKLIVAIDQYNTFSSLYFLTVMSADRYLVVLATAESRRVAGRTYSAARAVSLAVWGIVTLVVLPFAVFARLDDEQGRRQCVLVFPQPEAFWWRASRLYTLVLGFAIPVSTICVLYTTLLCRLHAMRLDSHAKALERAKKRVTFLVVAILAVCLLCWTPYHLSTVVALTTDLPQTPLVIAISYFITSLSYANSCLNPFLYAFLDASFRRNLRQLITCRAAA
TAAR1 antagonist = human TAAR1 antagonism; Q96RJ0; CHO RD-HGA16 TAAR1, Fluo-8 calcium fluorescence, antagonist; inhibition, % at 3 µM; 360,000 compounds, 1.5% hits; AID 624466;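 active means inhibition above a per-plate cutoff, the mean inhibition of test compounds on that plate plus 3 SD, cut at about 49% in these data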;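 further: 0% = DMSO plus EC80 beta-PEA response and 100% = DMSO alone without agonist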
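test system = CHO RD-HGA16 cells bearing hTAAR1 | replication = singlicate | controls = DMSO-only wells and EC80 β-PEA-stimulated wells | reagent = EC80 β-phenethylamine stimulus | read-out basis = percent inhibition of PEA-evoked calcium signal, max/basal emission ratio | schedule = seeding 17-24 h prior, 75-min 37 °C, 30-min RT dye loading | signal = kinetic Fluo-8 calcium fluorescence measurement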
The depositor's hits bear a star; x = not tested or not shown. This is a sample that favours compounds with a hit; in the whole collection about 4.6% have one here.

SMILES	OX1R antag-1	TAAR1 agonist	CHO parental Ca	OX1R antag-2	GPR7 antagonist	TAAR1 antagonist
Oc1ccc2ccccc2c1C=NCc1cn2ccsc2n1	65.2*	-1.1	-1.5	-2.2	-2.6	-20.5
O=C(CN(Cc1ccco1)Cc1ccco1)Nc1cc(S(=O)(=O)N2CCCCC2)ccc1Cl	9.6	6.7	47.6*	73.7*	x	36.1
O=C(CN1C(=O)C2C3C=CC(C3)C2C1=O)OCC(=O)c1ccc([N+](=O)[O-])cc1 (stereo unspecified)	57.6*	-2.0	1.9	-15.9	5.0	0.8
CSc1nnc(-c2ccc([N+](=O)[O-])cc2)o1	61.6*	2.3	-8.7	-2.9	-5.7	10.2
Cc1cccn2c(=O)c3cc(C(=O)NC4CCCC4)c(=N)n(CC4CCCO4)c3nc12 (stereo unspecified)	54.9*	-0.2	-17.9	-25.8	-3.8	7.7
CC(C)c1ccccc1NCC(=O)N1CCN(Cc2ccccc2)CC1	7.9	-0.2	-9.6	-21.1	2.9	-3.4
COC(=O)c1sc(N2CCN(c3ccc(Cl)cc3)CC2)nc1N	21.1	4.7	43.7*	18.7	15.5	21.0
C/C=C(/C)C(=O)O[C@@H]1[C@H](OC(=O)C=C(C)C)c2c(ccc3ccc(=O)oc23)OC1(C)C	17.6	8.7	-6.2	-24.3	-9.3	-3.7
Cc1ccc2c(c1)n([O-])c1c([n+]2=O)CCCC1	28.9	0.7	-0.8	-9.2	-14.3	-2.7
CCc1nc2ccc(C(=O)Nc3cccc(OCC(=O)N(C)C)c3)cn2c1N(C)Cc1ccc(OC)cc1	x	10.5	x	x	x	54.2*
Cc1ccccc1-n1c(=O)c(C#N)cc2c(=O)n3ccccc3nc21	48.5*	7.6	-11.9	-8.9	8.2	6.0
O=C(c1ccc(NC(=S)NCc2ccc(Cl)cc2)cc1)N1CCCCC1	-6.9	43.7*	-5.0	-4.4	13.9	16.6
Cc1nn(-c2ccccc2)c2c1C(O)n1c(nc3ccccc31)S2 (stereo unspecified)	21.4	17.4	-18.3	-20.7	8.3	50.3*
O=C1C(Oc2ccccc2)C(c2cccs2)N1Cc1ccc2c(c1)OCO2 (stereo unspecified)	11.1	14.2	23.9	42.7	-11.1	35.7
COc1ccccc1C(=O)Oc1ccc(C(C)(C)C)cc1	3.4	12.2	40.7*	-10.2	-5.4	39.2
CN1CCc2c(c3ccccc3n2Cc2ccccc2)C1	8.7	17.6	-12.3	-30.4	8.8	-10.8
CCCNC(=O)C1(C)CCN(Cc2cc(C(F)(F)F)ccc2Cl)C1 (stereo unspecified)	x	-1.8	x	x	x	-20.7
Cc1cc(NC(=O)Nc2ccc(Cl)c(Cl)c2)no1	28.8	16.5	82.5*	41.4	x	3.3
c1ccc(CNc2nc(NCc3ccccc3)c3sccc3n2)cc1	x	73.5*	x	x	x	104.3*
C=CCn1c(=N)c(C(=O)OCC)cc2c(=O)n3cccc(C)c3nc21	110.2*	x	-9.4	-14.7	-3.1	x
CCOC(=O)c1c(C)[nH]c(C)c1S(=O)(=O)NCc1ccccc1OCC	62.3*	1.9	-3.2	14.2	-8.7	-17.1
COCCNC(=O)C1(C)CCCN(Cc2c(C)nn(-c3ccccc3)c2C)C1 (stereo unspecified)	x	1.1	x	x	x	12.1
CC(C)(C)OC(=O)N[C@H]1C=C[C@@H](CC(=O)OCC(F)(F)F)C1	x	2.5	x	x	x	-11.6
CCNC(=O)C1CCCN(C(=O)c2cc(F)cc(F)c2)CC1 (stereo unspecified)	x	1.5	x	x	x	-6.3
CC(=O)Nc1cc(-c2ccc(C(=O)N3CCOCC3)cc2)cn2c(-c3cccc(C(C)=O)c3)cnc12	x	-2.0	x	x	x	-19.0
SMILES	OX1R antag-1	TAAR1 agonist	CHO parental Ca	OX1R antag-2	GPR7 antagonist	TAAR1 antagonist
CCOC(=O)c1[nH]c(C)c(C(=O)Nc2ccc(Cl)cc2)c1C	5.8	39.1*	9.6	1.3	4.2	35.5
O=C1C(=O)c2ccccc2C(O)=C1c1cccc([N+](=O)[O-])c1	51.8*	-0.2	-15.7	0.7	-4.1	-27.6
C[C@@H]1CN([C@@H](C)CO)S(=O)(=O)c2ccc(Br)cc2O[C@H]1CN(C)C(=O)c1ccncc1	x	2.8	x	x	x	-9.5
CCCNC(=O)N1C[C@H](O)COC[C@H]2O[C@@H](CC(=O)N[C@@H]3CCN(Cc4ccccc4)C3)CC[C@@H]21	x	0.5	x	x	x	-11.3
Cc1cccn2c(=O)c3cc(C(=O)NCc4ccco4)c(=N)n(C4CCCC4)c3nc12	19.3	-5.5	-17.7	-12.4	5.4	-9.6
COc1ccc(S(=O)(=O)NC(=O)C2(C)CCN2C(=O)C2(c3ccccc3)CCCC2)cc1 (stereo unspecified)	x	1.2	x	x	x	-3.5
Cc1cc(C)c(C#N)c(SCc2nnc(-c3ccccc3[N+](=O)[O-])o2)n1	16.3	25.2	-0.2	-13.1	-2.8	8.7
CCCc1nc2c(C)cc(Br)cn2c1Cc1cccc(F)c1	x	-2.1	x	x	x	-17.5
COc1ccc(-c2cnc3c(NC(C)=O)cc(-c4ccccc4OC)cn23)cc1OC	x	6.8	x	x	x	52.3*
Cc1cc(-n2c(C)cc(C(=O)CSc3ncnc4ccccc34)c2C)no1	46.8*	15.3	66.3*	70.1*	-5.4	45.5
CC(OC(=O)C1CC2CCCC(C1)C2=O)C(=O)Nc1cccc([N+](=O)[O-])c1 (stereo unspecified)	14.2	8.1	-8.5	-11.5	x	-7.9
N=c1c(C(=O)NC2CCCCC2)cc2c(=O)n3ccccc3nc2n1Cc1cccnc1	32.2	-4.8	-8.4	-21.4	2.0	12.4
Cc1ccc(F)c(S(=O)(=O)NC(=O)C2(C)CCN2C(=O)c2cccc3ccccc23)c1 (stereo unspecified)	x	0.1	x	x	x	-3.1
O=S1(=O)N(Cc2ccccc2F)CCCN1Cc1c(F)cccc1Cl	15.5	-1.2	66.4*	35.8	-13.4	11.4
COc1cccc(CNC(=O)CCn2c(=O)c3cccn3c3cccnc32)c1	9.4	0.9	-10.8	-8.6	-9.9	-6.5
COc1ccc([C@H]2C[C@H](O)[C@@H](n3cc(-c4ccc(F)cc4)nn3)CN2CC2CCCCC2)cc1	x	4.8	x	x	x	-10.5
CC(CNC(=O)[C@@H](Cc1ccccc1)NC(=O)[C@H]1O[C@@H](n2ccc(=O)[nH]c2=O)[C@H](O)[C@@H]1O)c1ccccc1 (stereo partly specified)	x	1.0	x	x	x	5.4
Cc1c(Cl)cccc1NC(=S)N1CCCN(Cc2ccc(F)cc2)C1	16.9	14.4	32.8*	1.9	-3.9	20.3
CN(C(=O)COC(=O)c1cc([N+](=O)[O-])ccc1N1CCOCC1)C1CCCCC1	x	2.3	x	x	x	3.5

Bioassay records as filed in PubChem.
